Results on 14 compounds are retold here after publication PMC10147382 (ACS chemical neuroscience, 2022).

The target of assay [1] is T1, 5-HT2A receptor (Homo sapiens, UniProt P28223). Kind of assay: G protein. The conditions noted are these: for decrease in potency versus the alpha-methyl (DOx) counterpart: Gq dissociation (Gq versus G11 for Ariadne/DOM). It counts as cell-based.
Target sequence in this assay (P28223 whole entry): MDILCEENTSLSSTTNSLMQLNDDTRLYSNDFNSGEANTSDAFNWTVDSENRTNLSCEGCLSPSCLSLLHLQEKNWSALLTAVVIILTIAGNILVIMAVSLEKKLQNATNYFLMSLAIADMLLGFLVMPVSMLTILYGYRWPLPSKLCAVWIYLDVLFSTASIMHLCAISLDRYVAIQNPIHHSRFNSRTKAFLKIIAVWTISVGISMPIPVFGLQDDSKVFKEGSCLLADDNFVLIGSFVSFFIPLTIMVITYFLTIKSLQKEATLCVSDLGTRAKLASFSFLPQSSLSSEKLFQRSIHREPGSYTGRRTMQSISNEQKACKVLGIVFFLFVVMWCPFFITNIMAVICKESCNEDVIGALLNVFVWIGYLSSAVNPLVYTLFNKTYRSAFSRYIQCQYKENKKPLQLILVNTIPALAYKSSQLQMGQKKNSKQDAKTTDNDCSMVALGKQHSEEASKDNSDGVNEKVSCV
Assay [2] deals with mice. The assay is described as follows: Head twitch response. It counts as in vivo, mouse. The conditions noted are these: for HTR response: 15 min period.
Assay [3] deals with 5-HT2B receptor (Homo sapiens, UniProt P41595). The assay is described as follows: G protein. It counts as cell-based. To be noted: Gq dissociation.
Assay [4] has as its target T1, 5-HT2A receptor. Kind of assay: β-arrestin2 recruitment BRET assay. It counts as cell-based.
Target sequence in this assay (P32121 whole entry): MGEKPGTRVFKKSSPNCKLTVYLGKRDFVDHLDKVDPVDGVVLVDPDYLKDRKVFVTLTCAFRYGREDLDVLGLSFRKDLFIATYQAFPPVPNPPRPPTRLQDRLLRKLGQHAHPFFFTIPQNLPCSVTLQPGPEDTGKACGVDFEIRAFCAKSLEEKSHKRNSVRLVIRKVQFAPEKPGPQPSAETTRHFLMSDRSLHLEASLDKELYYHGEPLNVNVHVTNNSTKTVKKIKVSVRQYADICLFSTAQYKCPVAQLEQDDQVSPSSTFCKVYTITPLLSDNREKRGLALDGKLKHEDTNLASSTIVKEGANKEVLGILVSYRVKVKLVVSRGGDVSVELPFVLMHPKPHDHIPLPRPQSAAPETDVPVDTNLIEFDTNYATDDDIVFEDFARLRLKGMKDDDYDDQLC
Target sequence in this assay (P28223 whole entry): as the sequence (P28223 whole entry) above
The subject of assay [5] is 5-HT2A receptors. The conditions noted are these: cited from earlier work.
In assay [6] the test system is 5-HT2A receptors. The conditions noted are these: cited from earlier work. The source holds these as a separate data set.
Assay [7] has as its target T1, 5-HT2A receptor. The assay is described as follows: Radioligand displacement assay. The conditions noted are these: standard radioligand 125I-DOI. It counts as binding. In general terms: In a radioligand displacement assay an active substance lowers the binding of a labelled ligand.
Target sequence in this assay (P28223 whole entry): as above
The target in assay [8] is T1, 5-HT2A receptor. Kind of assay: Calcium flux assay. It counts as cell-based. A digest of the protocol:
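Flp-In 293 T-Rex cells stably carry tetracycline-inducible human 5-HT2A or 5-HT2C. Expression is induced with tetracycline (2 ug/mL) the day before, with about 7,500 cells/well in 1% dialyzed FBS. Cells are loaded with Fluo-4 Direct for 1 h at 37°C in HBSS/20 mM HEPES pH 7.4 with 2.5 mM probenecid, then held 15 min at RT. Fluorescence is read 10 s baseline, then 5-10 min after drug. Peak fold-over-basal or AUC is normalized to % 5-HT, with EC50/Emax from nonlinear regression.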
Target sequence in this assay (P28223 whole entry): as above

Assay [9] concerns humans. The conditions noted are these: cited from earlier work.
Assay [10] relates to mice. The assay is described as follows: Open field test. It counts as in vivo, mouse. To be noted: mouse, in vivo.
The subject of assay [11] is mice. The conditions noted are these: cited from earlier work.
The test system of assay [12] is 5-HT2C receptors. The conditions noted are these: cited from earlier work.
Where [13] appears, read: phosphoinositide turnover ref 40.

Sequence of 5-HT2B receptor (P41595 whole entry): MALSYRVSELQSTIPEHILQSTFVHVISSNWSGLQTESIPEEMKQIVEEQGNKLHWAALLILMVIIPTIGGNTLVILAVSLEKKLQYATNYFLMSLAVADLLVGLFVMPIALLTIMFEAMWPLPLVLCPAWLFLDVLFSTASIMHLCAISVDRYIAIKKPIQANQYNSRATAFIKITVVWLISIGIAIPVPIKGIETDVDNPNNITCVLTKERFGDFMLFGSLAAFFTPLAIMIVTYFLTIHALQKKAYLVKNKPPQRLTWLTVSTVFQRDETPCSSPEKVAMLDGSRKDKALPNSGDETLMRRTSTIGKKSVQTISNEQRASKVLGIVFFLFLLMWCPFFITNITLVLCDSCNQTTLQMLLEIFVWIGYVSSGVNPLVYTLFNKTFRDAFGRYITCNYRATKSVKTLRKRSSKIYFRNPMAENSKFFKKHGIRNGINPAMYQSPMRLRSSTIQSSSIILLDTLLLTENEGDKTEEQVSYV

On to `CCC(N)Cc1cc(OC)c(COC)cc1OC` (stereo not drawn) [4C-MOM], for which, in assay [1] (Gq dissociation), the “less potent at 5-HT2A compared to Ariadne” value is on record as “approximately 2 fold”. In assay [2] (s.c.), the HTR response result is “only residual HTR”. Further, the “potency at 5-HT2B compared to Ariadne” value in [3] is given as “twice as potent”.
`CCCc1cc(OC)c(CC(N)CC)cc1OC` (stereo not drawn) [4C-Pr]: in assay [4], the “decrease in potency versus the alpha-methyl (DOx) counterpart” value (from here on “decrease … (DOx) counterpart”) is on record as 10 fold and the “drop in efficacy versus the alpha-methyl (DOx) counterpart” value came to 15%. Besides, the “loss in efficacy versus the alpha-methyl (DOx) counterpart” value in assay [1] (Gq dissociation) is given as 15%. Further, the “decrease … (DOx) counterpart” value in assay [1] was 20-30 fold.
For the compound `CCC(N)Cc1cc(OC)c(C(F)(F)F)cc1OC` (stereo not drawn) [4C-TFM], the “HTR after pretreatment with 5-HT2A antagonist MDL100,907 (volinanserin)” value in assay [2] (MDL100907 0.01 and 0.032 mg/kg ip 15 min prior) was “completely inhibited”.
Turning to `CCCC(N)Cc1cc(OC)c(C)cc1OC` (stereo not drawn) [5C-D], in assay [1] (Figure 3D signaling assays), the “decrease in potency relative to Ariadne” value is recorded as ~ 2 fold and the “drop in efficacy relative to Ariadne” value is on record as ~ 15%. In addition, the HTR response result in [2] (s.c.) is “indistinguishable from vehicle”.
The term Emax denotes the greatest response seen or fitted, relative to the assay's reference. Take `CCN(CC)CCc1c[nH]c2cc(F)ccc12` [6F-DET, 6-fluoro-diethyltryptamine]: the “affinity for 5-HT2A receptors, DET versus 6F-DET” value in [5] was “nearly identical affinity”. For the same compound, in assay [6] (setting [13]), the Emax was 63%, the “drop in efficacy versus DET” value is on record as 20% and the “weaker signaling potency (EC50 values) versus DET” value is given as 6 fold.
What is called Ki is a measure of affinity in units of concentration, obtained from inhibition or displacement. What is called EC50 is the midpoint of the concentration-response curve. As for `CC[C@H](N)Cc1cc(OC)c(C)cc1OC` [(S)-Ariadne], affinity in assay [7] was put at a Ki of 220 nM. Besides, the EC50 in [8] (read-out: EC50 (calcium flux)) worked out at 132 nM. Also, the “Emax (calcium flux)” value in [8] (relative to 5-HT) is recorded as 63%.
For the compound `CCC(N)Cc1cc(OC)c(C)cc1OC.Cl` (stereo not drawn) [Ariadne hydrochloride], the “subjective effect (online experience report)” value in assay [9] (50 mg oral plus 25 mg at 90 min, person 77 kg ref 35) is “MDMA-like effect but no psychedelic effects”.
As for `CCN(CC)CCc1c[nH]c2ccccc12` [DET, diethyltryptamine], in [5], the “affinity for 5-HT2A receptors, DET versus 6F-DET” value is “nearly identical affinity”. Also, the Emax in assay [6] (setting [13]) was 82%.
Regarding `COc1cc(CC(C)N)c(OC)cc1I` (stereo not drawn) [DOI, reference compound], the “increase in Gq dissociation potency compared to DOM” value in assay [1] (Gq dissociation) is on record as 20- to 30 fold.
`COc1cc(CC(C)N)c(OC)cc1C` (stereo not drawn) [DOM, 2,5-dimethoxy-4-methyl-amphetamine, reference compound]: the efficacy in assay [4] (normalized to 5-HT) turned out to be 103%. Besides, the Emax in assay [1] (read-out: Emax (Gq)) amounted to 96%. Besides, in assay [9], the “dose producing classic hallucinogen effects” value is on record as greater than 3 mg and the “dose producing detectable psychoactive, sub-hallucinogenic effects” value was 1 to 3 mg. Further, the “potency relative to mescaline in humans” value in assay [9] (per oral administration ref 6) is reported as “approximately 100 times”.
Consider `CCCc1cc(OC)c(CC(C)N)cc1OC` (stereo not drawn) [DOPR, reference compound], for which, in [1] (Gq dissociation), the “increase in Gq dissociation potency compared to DOM” value is given as 20- to 30 fold. Besides, in assay [2] (s.c.), the “dose of peak (maximum) HTR” value worked out at 1 mg/kg and the “time to maximum HTR frequency post-drug administration” value was 10 min. Besides, in assay [10], the “time in the center of the arena” value is on record as “trend for spending less time in the center of the arena”.
Take `CCC(N)Cc1cc(OC)c(I)cc1OC` (stereo not drawn) [iodo-Ariadne]: in assay [4], the “decrease … (DOx) counterpart” value is given as 5 fold and the “drop in efficacy versus the alpha-methyl (DOx) counterpart” value turned out to be 20%. Besides, in assay [1] (Gq dissociation), the “increase in potency compared to Ariadne” value is greater than 10 fold and the “loss in efficacy versus the alpha-methyl (DOx) counterpart” value worked out at 10%. The “decrease … (DOx) counterpart” value in assay [1] was 10 fold. Besides, the EC50 in assay [1] (read-out: EC50 (Gq), Gq dissociation BRET) was 16 nM.
In the case of `CN(C)CCc1c[nH]c2cccc(O)c12` [psilocin], the HTR counts in [11] is 15-25 HTR events per 15 min. Further, in assay [12], the “greater affinity in comparison to 6F-DET” value is listed as 10 fold. Besides, the “greater signaling potency in comparison to 6F-DET” value in assay [6] is listed as 15 fold. Moreover, the signaling efficacy in [6] (depending on the specific readout) is listed as 50-70%.
`CN(C)CCc1c[nH]c2cccc(OP(=O)(O)O)c12` [psilocybin]: the HTR counts in [11] was 15-25 HTR events per 15 min.
